The subject of one assay is BCA2. As to the kind of experiment: Analysis of BCA2 protein stability in MCF7 cells. The format is cell-based, human. Particulars: MCF-7 cells, in the presence of cycloheximide (CHX), 16 h. An outline of the steps:
(§1)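 MCF7 cells (1×10^6) seeded in six-well plates and grown overnight. Cycloheximide (100 µmol/L) given alone, with MG-132 (10 µmol/L), or with test compound for 8 and 16 h in total. Lysates Western blotted with polyclonal anti-BCA2 (1:800), monoclonal anti-β-actin (1:5000) and monoclonal anti-C-erbB2 (1:2000). Band mean grey value and integrated density expressed relative to control sample; protein levels normalised to β-actin.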

The subject of a further assay is Melanoma cell lines. Kind of assay: NCI sixty cell panel, melanoma subpanel. The format is cell-based. Particulars: Homo sapiens, read-out: pTGI Melanoma.
Assay [1] relates to sixty human tumor cell lines. Kind of assay: NCI sixty cell panel, mean of full panel. In kind it is cell-based. Particulars: for GI50: read-out: pGI50 MG-MID (converted); for CC50: read-out: pLC50 MG-MID (converted); for IC (TGI): read-out: pTGI MG-MID.
Assay [2] concerns panel of 36 human tumor cell lines. Kind of assay: Oncotest 36 cell line assay. In kind it is cell-based. Particulars: four days exposure. An outline of the steps: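 Panel of 36 lines: 24 derived from patient tumor xenografts passaged subcutaneously in nude mice, 12 commercial. Grown at 37°C, 5% CO2, in RPMI 1640 with 10% fetal calf serum and 0.1 mg/ml gentamicin. Test compound added one day after plating, at 5 concentrations, for four days. DNA content read by propidium iodide fluorescence. Three independent experiments, each in triplicate; IC70 values.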

In assay [3] the test system is PMET, B1647, HEL and M07e. Kind of assay: PMET inhibition in human leukemic cell lines B1647, HEL and M07e. The format is cell-based. Particulars: read-out: PMET inhibition IC50. Put shortly:
(§2)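 Plasma membrane electron transport assay: leukemic cells (10^5 per well in 0.1 ml) pretreated 30 min with test compound in DMSO (<0.1% final). WST-1 and mPMS then added (final 500 µM and 20 µM). WST-1 reduction followed in real time at 450 nm and expressed as % of control.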

Assay [4] deals with leukemia cell lines HL-60, K562, MOLT-4, CCRF-CEM, RPMI-8226, SR. As to the kind of experiment: Hollow fiber assay. The format is in vivo, human. Particulars: panel of six leukemia cell lines.
The subject of the next assay is HL-60-TB leukemia. As to the kind of experiment: Human tumor xenograft in nude mice. The format is in vivo. Particulars: HL-60-TB leukemia xenograft in nude mice.
For assay [5], the system named is plasma membrane electron transport (PMET), HL60 and HL60ρ^0 cells. As to the kind of experiment: PMET inhibition. In kind it is cell-based, human. Particulars: at 200 µM, 30 min pretreatment. An outline of the steps:
as §2

A further assay relates to Renal cancer cell lines. As to the kind of experiment: NCI sixty cell panel, renal subpanel. The format is cell-based. Particulars: Homo sapiens, read-out: pTGI Renal.
Another assay relates to Leukemia cell lines. Kind of assay: NCI sixty cell panel, leukemia subpanel. In kind it is cell-based. Particulars: Homo sapiens; for IC (TGI): read-out: pTGI Leukemia.
Assay [6] relates to Ovarian cancer cell lines. As to the kind of experiment: NCI sixty cell panel, ovarian subpanel. The format is cell-based. Particulars: Homo sapiens, read-out: pTGI Ovarian.
A further assay concerns Breast cancer cell lines. Kind of assay: NCI sixty cell panel, breast subpanel. Particulars: Homo sapiens, read-out: pTGI Breast. The format is cell-based.
In a further assay the test system is Colon cancer cell lines. As to the kind of experiment: NCI sixty cell panel, colon subpanel. In kind it is cell-based. Particulars: Homo sapiens, read-out: pTGI Colon.
For the next assay, the system named is C-erbB2. As to the kind of experiment: Stability of C-erbB2 and β-actin in MCF-7 cells. In kind it is cell-based, human. Particulars: Western blot. Put shortly:
as §1

For another assay, the system named is HL60 and HL60 ρ^0 cells. Kind of assay: 2-day MTT cell proliferation assay in HL60 and HL60ρ0 cells. In kind it is cell-based. Particulars: Homo sapiens, HL-60, 48 h, read-out: IC50 for cell proliferation. Put shortly: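 Cells exposed to test compound for 48 h, then MTT reduction read as a measure of proliferation. IC50 for cell proliferation derived from the readings.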
(In general: Tetrazolium assays rely on reduction of a dye to a coloured formazan, in cell work by metabolically active cells.)

In assay [7] the test system is Prostate cancer cell lines. As to the kind of experiment: cells. In kind it is cell-based. Particulars: Homo sapiens, read-out: pTGI Prostate.
For a further assay, the system named is NSCLC cell lines. As to the kind of experiment: NCI sixty cell panel, NSCLC subpanel. In kind it is cell-based. Particulars: Homo sapiens, read-out: pTGI NSCLC.
The next assay relates to CNS cancer cell lines. As to the kind of experiment: cells. In kind it is cell-based. Particulars: Homo sapiens, read-out: pTGI CNS.

Where a name gives a salt, the structure may show the parent alone. Where a SMILES comes first, the peptide text is derived from it. The star is where a group is joined. Cbz = O=C(OCc1ccccc1)*

As to `CC(C)C[C@@H](C=O)NC(=O)[C@H](CC(C)C)NC(=O)[C@H](CC(C)C)NC(=O)OCc1ccccc1` [MG-132, Z-Leu-Leu-Leu-al] (Cbz-Leu-Leu-Leu-aldehyde), in the assay with BCA2, the “increase of BCA2 protein compared to CHX treatment” value is listed as “more than 10 fold”.
Regarding `COc1ccc2c(c1)/C(=C\c1cccc(/C=C3/C(=O)Nc4ccc(OC)cc43)n1)C(=O)N2` [Compound 3d], in the assay on Melanoma cell lines, the IC (TGI) is 3.98 µM. Moreover, in assay [1], the GI50 is 1.2 µM, the CC50 was 39.8 µM and the IC (TGI) is 7.08 µM. Moreover, the “mean IC70” value in assay [2] amounted to 0.56 µg/mL. Moreover, in [3], the IC50 was 30 to 45 µM. Further, in [4], the “hollow fiber assay combined i.p. + s.c. score” value came out at 22. The “distal site antitumor activity in xenograft” value in the assay on HL-60-TB leukemia is on record as “did not show significant activity”.
Consider `O=C1Nc2ccc(C(=O)O)cc2/C1=C\c1cccc(/C=C2/C(=O)Nc3ccc(C(=O)O)cc32)n1` [Compound 3i], for which, in assay [1], the CC50 is 89.1 µM and the IC (TGI) is 83.2 µM. For the same molecule, the PMET inhibition entry in [5] is “inactive”.
On to `O=C(O)CCC(=O)c1ccc2c(c1)/C(=C\c1cccc(/C=C3/C(=O)Nc4ccc(C(=O)CCC(=O)O)cc43)n1)C(=O)N2` [Compound 3f], for which, in assay [1], the GI50 is 75.9 µM and the IC (TGI) was 95.5 µM.
As for `CC(=O)n1c(=O)/c(=C/c2c[nH]c3ccccc23)n(C(C)=O)c(=O)/c1=C/c1c[nH]c2ccccc12` [Compound 8a], the IC (TGI) was 50.1 µM in the assay with Renal cancer cell lines and 91.2 µM in assay [1]. For the same molecule, the GI50 in [1] is 74.1 µM. Moreover, the PMET inhibition entry in [5] is “inactive”.
Take `O=C1Nc2ccc(S(=O)(=O)O)cc2/C1=C\c1cccc(/C=C2/C(=O)Nc3ccc(S(=O)(=O)O)cc32)n1` [Compound 3k]: the GI50 in assay [1] was 97.7 µM.
Take `O=c1[nH]/c(=C\c2c[nH]c3ccccc23)c(=O)[nH]/c1=C\c1c[nH]c2ccccc12` [Compound 9a]: in assay [1], the GI50 was 81.3 µM. Moreover, the PMET inhibition result in [5] is “inactive”.
As to `COc1ccc2c(c1)/C(=C\c1cccc(/C=C3/C(=O)N(C)c4ccc(OC)cc43)n1)C(=O)N2C` [Compound 3p], the GI50 was 1170 nM in the assay with Leukemia cell lines (read-out: pGI50 Leukemia (converted)) and 1.74 µM in assay [1]. Moreover, the IC (TGI) is 31.6 µM in assay [6], 20 µM in the assay with Breast cancer cell lines and 12.3 µM in assay [1]. In addition, the CC50 in assay [1] is 43.7 µM.
In the case of `O=C1Nc2cccc(Cl)c2/C1=C\c1cccc(/C=C2/C(=O)Nc3cccc(Cl)c32)n1` [Compound 3b], the IC (TGI) with Colon cancer cell lines was 5.01 µM; with Melanoma cell lines, 3.16 µM; in [6] it was 2.82 µM. In addition, the GI50 in [1] is 0.457 µM. For the same molecule, the “mean IC70” value in assay [2] was determined as 0.35 µg/mL. Besides, the “effects on β-actin or the oncogenic receptor C-erbB2” value with C-erbB2 is on record as “No effects”. For the same molecule, the IC50 with HL60 and HL60 ρ^0 cells was in the range of 3 to 8 µM; in assay [3] it was 15 to 30 µM.
Turning to `CN1C(=O)/C(=C/c2cccc(/C=C3/C(=O)N(C)c4ccccc43)n2)c2ccccc21` [Compound 3o], in the assay on Leukemia cell lines, the IC (TGI) was 15.8 µM. Moreover, the IC (TGI) in [7] was 39.8 µM. In addition, in assay [1], the GI50 is 8.13 µM, the CC50 was 49 µM and the IC (TGI) is 26.9 µM. In assay [5], the PMET inhibition entry was “inactive”.
On to `CN(C)c1ccc2c(c1)/C(=C\c1cccc(/C=C3/C(=O)Nc4ccc(N(C)C)cc43)n1)C(=O)N2` [Compound 3g], for which, in the assay with Renal cancer cell lines, the IC (TGI) was 50.1 µM. Further, in [1], the GI50 is 5.37 µM, the CC50 is 91.2 µM and the IC (TGI) is 40.7 µM. The PMET inhibition result in assay [5] was “inactive”.
As to `O=C1Nc2ccccc2/C1=c1/[nH]c(=O)/c(=C2/C(=O)Nc3ccccc32)[nH]c1=O` [Compound 7a], the GI50 in [1] is 89.1 µM.
As for `CC[C@]1(O)C[C@H]2CN(CCc3c([nH]c4ccccc34)[C@@](C(=O)OC)(c3cc4c(cc3OC)N(C=O)[C@H]3[C@@](O)(C(=O)OC)[C@H](OC(C)=O)[C@]5(CC)C=CCN6CC[C@]43[C@@H]65)C2)C1` [Vincrist ine sulfate, reference compound], the IC (TGI) is 15.8 µM in the assay with Leukemia cell lines; 15.8 µM in the assay on NSCLC cell lines; 3.98 µM in the assay with Colon cancer cell lines; 6.31 µM with CNS cancer cell lines; 7.94 µM in the assay with Melanoma cell lines; 20 µM in assay [6]. Also, the IC (TGI) in the assay on Renal cancer cell lines is 20 µM; in assay [7], 6.31 µM; in the assay on Breast cancer cell lines it was 7.94 µM; in assay [1], 10 µM. Also, the GI50 in assay [1] is 0.2 µM.
Consider `Cc1cc2c(cc1O)/C(=C\c1cccc(/C=C3/C(=O)Nc4cc(C)c(O)cc43)n1)C(=O)N2` [Compound 3m], for which, in [1], the GI50 was 69.2 µM and the IC (TGI) was 97.7 µM.
As for `O=C1Nc2ccc(F)cc2/C1=C\c1cccc(/C=C2/C(=O)Nc3ccc(F)cc32)n1` [Compound 3h], the IC (TGI) in assay [6] was 25.1 µM. Besides, in assay [1], the GI50 was 3.24 µM, the CC50 was 60.3 µM and the IC (TGI) is 11.7 µM.
As to `O=C1Nc2cc(Cl)ccc2/C1=C\c1cccc(/C=C2/C(=O)Nc3cc(Cl)ccc32)n1` [Compound 3l], in assay [1], the GI50 is 2.04 µM, the CC50 is 39.8 µM and the IC (TGI) is 8.71 µM.
Consider `O=C1Nc2ccc(O)cc2/C1=C\c1cccc(/C=C2/C(=O)Nc3ccc(O)cc32)n1` [Compound 3e], for which, in assay [1], the GI50 was 39.8 µM, the CC50 was 97.7 µM and the IC (TGI) was 87.1 µM. In assay [3], the IC50 lay within 40 to 50 µM.
Turning to `O=C1Nc2ccccc2/C1=C\c1cccc(/C=C2/C(=O)Nc3ccccc32)n1` [Compound 3a], the IC (TGI) in the assay on Renal cancer cell lines is 1.62 µM. For the same molecule, in the assay on Breast cancer cell lines, the IC (TGI) is 2 µM. Also, in assay [1], the GI50 was 0.457 µM and the CC50 is 14.1 µM.
Regarding `O=C1Nc2ccc(Br)cc2/C1=C\c1cccc(/C=C2/C(=O)Nc3ccc(Br)cc32)n1` [Compound 3j], the IC (TGI) in [6] is 25.7 µM. In addition, in [1], the GI50 was 8.32 µM and the CC50 was 56.2 µM.
Regarding `COc1cc2c(cc1C)NC(=O)/C2=C/c1cccc(/C=C2/C(=O)Nc3cc(C)c(OC)cc32)n1` [Compound 3n], in assay [1], the GI50 was 51.3 µM and the IC (TGI) was 95.5 µM.
Consider `O=C1Nc2ccc(Cl)cc2/C1=C\c1cccc(/C=C2/C(=O)Nc3ccc(Cl)cc32)n1` [Compound 3c], for which, in [1], the GI50 was 1.07 µM, the CC50 is 16.2 µM and the IC (TGI) is 3.39 µM. Also, the IC50 in the assay on HL60 and HL60 ρ^0 cells was 3 to 8 µM.
As for `COc1ccc2[nH]cc(/C=c3\[nH]c(=O)/c(=C/c4c[nH]c5ccc(OC)cc45)[nH]c3=O)c2c1` [Compound 9b], in assay [1], the GI50 was 93.3 µM.

These data come from paper PMC2754042 (Journal of medicinal chemistry, 2008).
